ChEMBL document CHEMBL4043294, “Chemogenomic Profiling of Human and Microbial FK506-Binding Proteins” (J Med Chem, 2018)
Calls of active or inactive are those of the source. The rule behind the calls is not given here.

How the values were obtained:
[1] = target: Peptidyl-prolyl cis-trans isomerase FKBP1A (Homo sapiens, UniProt P62942); test: (§1) Displacement of 5-(3-(4-(((5S,6S)-10-(3,5-dichlorophenylsulfonyl)-2-oxo-5-vinyl-3,10-diazabicyclo[4.3.1]decan-3-yl)methyl)-1H-1,2,3-triazol-1-yl)propylcarbamoyl)-2-(6-(dimethylamino)-3-(dimethyliminio)-3,10-dihydroanthracen-9-yl)benzoate from human FKBP12 after 30 mins by fluorescence polarization assay
Sequence of Peptidyl-prolyl cis-trans isomerase FKBP1A (P62942 whole entry): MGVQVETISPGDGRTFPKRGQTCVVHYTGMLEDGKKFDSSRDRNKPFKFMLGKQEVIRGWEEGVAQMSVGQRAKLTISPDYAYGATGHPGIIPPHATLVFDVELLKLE
Procedure, shortened: (§2)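 Competitive fluorescence polarization against a TAMRA-labelled tracer in 20 mM NaCl, 20 mM HEPES pH 8.0, 0.002% Tween20. Ligand serially diluted 1:1 in DMSO, then diluted 50-fold into tracer-containing buffer and added to protein. Equilibrated 30 min at room temperature before polarization read. Competition curves fitted.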

Legionella pneumophila = test: Antibacterial activity against Legionella pneumophila Corby infected in differentiated human THP1 cells assessed as bacterial growth inhibition after 24 hrs; format: functional
Procedure, shortened: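 THP-1 monocytes at 5 × 10^5 cells/mL were differentiated with 100 nM PMA for 2 days. L. pneumophila Corby grown 3 days on BCYE agar was added at MOI 1. After 2 h, extracellular bacteria were washed off with PBS and compound was added in medium (control 1% DMSO). At 2 and 24 h, cells were lysed with 0.1% Triton X-100 and dilutions plated on BCYE. Colonies counted after 3–4 days at 37 °C. Three independent experiments in duplicate.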

Plasmodium falciparum [2] = test: Antiparasitic activity against Plasmodium falciparum 3D7 infected in human RBC assessed as decrease in parasitemia after 60 hrs by Hoechst 33342 staining-based flow cytometric method; format: functional; details: for IC50: 3D7, 60 h
Procedure, shortened: (§3)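 Sorbitol-synchronized early-stage parasites, adjusted to 1% parasitemia at 2% hematocrit. Serial dilutions of compound in DMSO (≤0.05% per well) applied in triplicate for 60 h. Cells stained with 16.2 μM Hoechst 33342 in PBS for 20 min at room temperature. Parasitemia read by flow cytometry; IC50 estimated from dose–response curves.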

[3] = as §1, with “Candida albicans” for “human”; procedure, shortened: as §2
Chlamydia pneumoniae [4] = test: Antibacterial activity against Chlamydia pneumoniae CWL029 infected in human Hep2 or HeLa cells assessed as decrease in generation of infectious elementary bodies at 10 uM after 48 hrs by immunofluorescent staining-based assay; format: functional, cell-based
Procedure, shortened: (§4)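 HEp-2 or HeLa cells, 3.5 × 10^4 per well in RPMI1640 with 5% FBS, nonessential amino acids and 2 mM glutamine, grown overnight at 37 °C in 5% CO2. Inhibitor added at infection (C. pneumoniae CWL029 0.2 IFU/cell; C. trachomatis serovar D 0.5 IFU/cell). Plates centrifuged at 700g for 1 h at 35 °C, then incubated 48 h. Inclusions stained with anti-chlamydial-LPS immunofluorescence and host cells counterstained with Evans Blue. Recoverable bacteria normalized to untreated controls.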

[5] = as §1, with “[…] FKBP35” for “human FKBP12”; parameters: species or system Plasmodium falciparum; procedure, shortened: as §2
[6] = target: T1, Peptidyl-prolyl cis-trans isomerase Mip (Chlamydia pneumoniae, UniProt Q9Z7P3); test: as §1, with “Chlamydia pneumoniae Mip” for “human FKBP12”; procedure, shortened: as §2
T1 sequence (Q9Z7P3 whole entry): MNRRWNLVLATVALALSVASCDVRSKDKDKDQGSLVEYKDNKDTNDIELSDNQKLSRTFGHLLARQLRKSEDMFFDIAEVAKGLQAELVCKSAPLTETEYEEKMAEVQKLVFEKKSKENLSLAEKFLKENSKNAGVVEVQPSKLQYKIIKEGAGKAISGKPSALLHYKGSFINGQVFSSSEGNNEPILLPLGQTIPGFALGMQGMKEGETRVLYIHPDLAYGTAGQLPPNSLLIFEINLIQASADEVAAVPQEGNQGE

[7] = target: Outer membrane protein MIP (Legionella pneumophila, UniProt Q70YI1); test: as §1, with “Legionella pneumophila Mip” for “human FKBP12”; procedure, shortened: as §2
Sequence of Outer membrane protein MIP (Q70YI1 21-233 limits assumed): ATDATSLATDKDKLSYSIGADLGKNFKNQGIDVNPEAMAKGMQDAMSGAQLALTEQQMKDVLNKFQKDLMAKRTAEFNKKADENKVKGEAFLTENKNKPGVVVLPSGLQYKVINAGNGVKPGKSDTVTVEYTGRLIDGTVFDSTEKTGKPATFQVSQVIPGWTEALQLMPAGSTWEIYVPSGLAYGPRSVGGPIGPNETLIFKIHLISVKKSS

Chlamydia pneumoniae [8] = test: Antibacterial activity against Chlamydia pneumoniae CWL029 infected in human Hep2 or HeLa cells assessed as decrease in inclusion size at 10 uM after 48 hrs by immunofluorescent staining-based assay; format: functional, cell-based; procedure, shortened: as §4
Chlamydia trachomatis = test: Antibacterial activity against Chlamydia trachomatis Serovar D infected in human Hep2 or HeLa cells assessed as decrease in generation of infectious elementary bodies at 10 uM after 48 hrs by immunofluorescent staining-based assay; format: functional, cell-based; procedure, shortened: as §4
[9] = as §1, with “Chlamydia trachomatis Mip” for “human FKBP12”; procedure, shortened: as §2
[10] = target: Peptidyl-prolyl cis-trans isomerase FKBP1B (Homo sapiens, UniProt P68106); test: as §1, with “FKBP12.6” for “FKBP12”
Sequence of Peptidyl-prolyl cis-trans isomerase FKBP1B (P68106 whole entry): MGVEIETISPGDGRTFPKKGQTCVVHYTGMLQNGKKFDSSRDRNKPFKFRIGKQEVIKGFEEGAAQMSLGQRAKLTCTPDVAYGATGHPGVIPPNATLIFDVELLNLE
Procedure, shortened: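 Competitive fluorescence polarization with the fluorescent tracer in 20 mM NaCl, 20 mM HEPES pH 8.0, 0.002% Tween20. Ligand is serially diluted 1:1 in DMSO, then 1:50 into tracer-containing buffer. This mix is added to protein at 1.11× final concentration (protein:mix 45:5). After 30 min at room temperature to reach equilibrium, polarization is read and competition curves are fitted.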

[11] = target: T2, Peptidyl-prolyl cis-trans isomerase FKBP5 (Homo sapiens, UniProt Q13451); test: as §1, with “FKBP51” for “FKBP12”; procedure, shortened: as §2
T2 sequence (Q13451 whole entry): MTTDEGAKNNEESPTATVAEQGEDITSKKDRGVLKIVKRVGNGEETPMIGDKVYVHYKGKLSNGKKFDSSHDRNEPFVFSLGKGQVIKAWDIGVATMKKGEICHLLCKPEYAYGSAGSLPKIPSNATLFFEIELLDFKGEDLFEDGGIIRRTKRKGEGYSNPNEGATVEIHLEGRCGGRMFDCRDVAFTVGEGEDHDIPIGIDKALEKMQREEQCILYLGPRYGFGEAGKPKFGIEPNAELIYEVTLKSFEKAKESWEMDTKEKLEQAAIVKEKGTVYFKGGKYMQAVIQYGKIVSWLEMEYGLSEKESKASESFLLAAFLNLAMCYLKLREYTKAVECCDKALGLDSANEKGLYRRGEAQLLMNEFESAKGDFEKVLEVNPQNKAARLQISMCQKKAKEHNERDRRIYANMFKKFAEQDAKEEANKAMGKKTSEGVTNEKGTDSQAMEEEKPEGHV

[12] = target: T3, Peptidyl-prolyl cis-trans isomerase FKBP2 (Homo sapiens, UniProt P26885); test: as §1, with “FKBP13” for “FKBP12”; procedure, shortened: as §2
T3 sequence (P26885 whole entry): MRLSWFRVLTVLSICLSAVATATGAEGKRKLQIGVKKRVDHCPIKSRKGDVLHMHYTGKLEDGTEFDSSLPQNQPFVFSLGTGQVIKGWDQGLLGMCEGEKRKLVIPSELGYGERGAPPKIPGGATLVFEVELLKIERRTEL

[13] = target: T4, Peptidyl-prolyl cis-trans isomerase FKBP4 (Homo sapiens, UniProt Q02790); test: as §1, with “FKBP52” for “FKBP12”; procedure, shortened: as §2
T4 sequence (Q02790 whole entry): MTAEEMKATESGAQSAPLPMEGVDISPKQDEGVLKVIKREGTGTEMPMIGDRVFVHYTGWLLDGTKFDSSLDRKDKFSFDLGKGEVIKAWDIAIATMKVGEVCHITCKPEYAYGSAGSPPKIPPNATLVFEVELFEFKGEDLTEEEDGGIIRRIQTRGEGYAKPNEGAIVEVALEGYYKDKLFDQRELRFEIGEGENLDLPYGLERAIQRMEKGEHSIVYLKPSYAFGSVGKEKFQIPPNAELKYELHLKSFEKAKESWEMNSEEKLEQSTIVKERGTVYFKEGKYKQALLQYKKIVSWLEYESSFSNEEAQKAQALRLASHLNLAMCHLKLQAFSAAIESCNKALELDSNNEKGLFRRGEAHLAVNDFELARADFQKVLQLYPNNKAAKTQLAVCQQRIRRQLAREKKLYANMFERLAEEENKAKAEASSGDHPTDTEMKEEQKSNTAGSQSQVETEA

[14] = target: T5, Peptidyl-prolyl cis-trans isomerase FKBP3 (Homo sapiens, UniProt Q00688); test: as §1, with “FKBP25” for “FKBP12”; procedure, shortened: as §2
T5 sequence (Q00688 whole entry): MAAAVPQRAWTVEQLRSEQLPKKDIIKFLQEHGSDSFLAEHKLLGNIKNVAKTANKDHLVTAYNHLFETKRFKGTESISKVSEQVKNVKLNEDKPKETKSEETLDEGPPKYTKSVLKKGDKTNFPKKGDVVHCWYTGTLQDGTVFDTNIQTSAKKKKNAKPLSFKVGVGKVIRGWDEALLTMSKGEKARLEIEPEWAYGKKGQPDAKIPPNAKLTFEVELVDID

Plasmodium falciparum [15] = test: Antiparasitic activity against multidrug-resistant Plasmodium falciparum Dd2 infected in human RBC assessed as decrease in parasitemia after 60 hrs by Hoechst 33342 staining-based flow cytometric method; format: functional; details: Dd2, 60 h; procedure, shortened: as §3

## C=C[C@H]1CN(CCCOC)C(=O)[C@@H]2CCC[C@H]1N2S(=O)(=O)c1cc(Cl)cc(Cl)c1
[1]
  Ki: 143 nM

## C=C[C@H]1CN(CCOCC)C(=O)[C@@H]2CCC[C@H]1N2S(=O)(=O)c1cc(Cl)cc(Cl)c1
[1]
  Ki: 21.1 nM

## C=C[C@H]1CN(C)C(=O)[C@@H]2CCC[C@H]1N2S(=O)(=O)c1cc(Cl)cc(Cl)c1
[1]
  Ki: 49 to 80 nM

## C=C[C@H]1CN(CCCCOC)C(=O)[C@@H]2CCC[C@H]1N2S(=O)(=O)c1cc(Cl)cc(Cl)c1
[1]
  Ki: 249 nM

## C=C[C@H]1CN(CC(=O)OCC)C(=O)[C@@H]2CCC[C@H]1N2S(=O)(=O)c1cc(Cl)cc(Cl)c1
[1]
  Ki: 7 to 25 nM

## C=C[C@H]1CN(CCNC)C(=O)[C@@H]2CCC[C@H]1N2S(=O)(=O)c1cc(Cl)cc(Cl)c1
[1]
  Ki: 7 to 25 nM

## CC[C@H]1CN(CCOC)C(=O)[C@@H]2CCC[C@H]1N2S(=O)(=O)c1cc(Cl)cc(Cl)c1
Legionella pneumophila
  growth inhibition (GI): Dose-dependent effect
Plasmodium falciparum [2]
  IC50: 8300 nM

## C=C[C@H]1CN(CC(N)=O)C(=O)[C@@H]2CCC[C@H]1N2S(=O)(=O)c1cc(Cl)cc(Cl)c1
[1]
  Ki: 7 to 25 nM

## C=C[C@@H]1CN(CCF)C(=O)[C@@H]2CCC[C@H]1N2S(=O)(=O)c1cc(Cl)cc(Cl)c1
[1]
  Ki: 49 to 80 nM

## C=C[C@H]1CN(Cc2ccccn2)C(=O)[C@@H]2CCC[C@H]1N2S(=O)(=O)c1ccc(-c2ncccn2)cc1
[3]
  Ki: 52 nM

## C=C[C@H]1CN(Cc2ccco2)C(=O)[C@@H]2CCC[C@H]1N2S(=O)(=O)c1cc(Cl)cc(Cl)c1
Chlamydia pneumoniae [4]
  Activity: Active
[5]
  Ki: 5220 nM
[6]
  Ki: 315 nM
[3]
  Ki: 1490 nM
[7]
  Ki: 6590 nM
Chlamydia pneumoniae [8]
  Activity: Active
Chlamydia trachomatis
  Activity: Active
[9]
  Ki: 1820 nM

## COC[C@H]1CN(Cc2ccccn2)C(=O)[C@@H]2CCC[C@H]1N2S(=O)(=O)c1cc(Cl)cc(Cl)c1
[10]
  Ki: 1.23 nM
[11]
  Ki: 24.5 nM
[12]
  Ki: 60.5 nM
[13]
  Ki: 18.9 nM
[1]
  Ki: 0.45 nM
[14]
  Ki: 1130 nM

## CC[C@H]1CN(Cc2ccccn2)C(=O)[C@@H]2CCC[C@H]1N2S(=O)(=O)c1cc(Cl)cc(Cl)c1
Legionella pneumophila
  growth inhibition (GI): Dose-dependent effect
[5]
  Ki: 98.1 nM
Plasmodium falciparum [15]
  IC50: 3100 nM
[6]
  Ki: 399 nM
[3]
  Ki: 40.1 nM
[7]
  Ki: 598 nM
[9]
  Ki: 1810 nM
Plasmodium falciparum [2]
  Activity: Dose-dependent effect
  IC50: 2300 nM

## C=C[C@@H]1CN(CCN(C)C)C(=O)[C@@H]2CCC[C@H]1N2S(=O)(=O)c1cc(Cl)cc(Cl)c1
[1]
  Ki: 7 to 25 nM

## C=C[C@H]1CN(CC(=O)O)C(=O)[C@@H]2CCC[C@H]1N2S(=O)(=O)c1cc(Cl)cc(Cl)c1
[1]
  Ki: 7 to 25 nM

## C=C[C@H]1CN(CCOC)C(=O)[C@@H]2CCC[C@H]1N2S(=O)(=O)c1cc(Cl)cc(Cl)c1
[1]
  Ki: 18.8 nM

## C#CCN1C[C@H](C=C)[C@H]2CCC[C@@H](C1=O)N2S(=O)(=O)c1cc(Cl)cc(Cl)c1
[1]
  Ki: 49 to 80 nM

## C=C[C@H]1CN(Cc2ncccc2F)C(=O)[C@@H]2CCC[C@H]1N2S(=O)(=O)c1cc(Cl)cc(Cl)c1
[1]
  Ki: 11.8 nM

## C=C[C@H]1CN(CC#N)C(=O)[C@@H]2CCC[C@H]1N2S(=O)(=O)c1cc(Cl)cc(Cl)c1
[1]
  Ki: 49 to 80 nM

## C=C[C@H]1CNC(=O)[C@@H]2CCC[C@H]1N2S(=O)(=O)c1cc(Cl)cc(Cl)c1
[1]
  Ki: 49 to 80 nM
